In ChEMBL document CHEMBL4130398, “Cyperaceae Species Are Potential Sources of Natural Mammalian Arginase Inhibitors with Positive Effects on Vascular Function” (J Nat Prod, 2017):

Legend:
Bos taurus = species: Bos taurus; assay: Inhibition of bovine liver arginase assessed as reduction in urea production at 100 uM using L-arginine as substrate after 60 mins in presence of MnCl2 by alpha-isonitrosopropiophenone reagent based spectrophotometric analysis relative to control
Procedure, shortened: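 Purified bovine liver arginase I (0.025 U/μL in Tris-HCl 50 mM pH 7.5 with 0.1% BSA) with 10 mM MnCl2 cofactor, inhibitor from DMSO stock diluted in water, and L-arginine (0.05 M, pH 9.7). Incubated 60 min at 37 °C. Acid quench, then α-isonitrosopropiophenone at 100 °C for 45 min, A550. Activity relative to solvent control; three experiments in duplicate, mean ± SEM.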

[1] = Inhibition of bovine liver arginase assessed as reduction in urea production using L-arginine as substrate after 60 mins in presence of MnCl2 by alpha-isonitrosopropiophenone reagent based spectrophotometric analysis; set-up: species or system Bos taurus
Procedure, shortened: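 Purified bovine liver arginase I with MnCl2 (10 mM) in Tris-HCl pH 7.5/BSA buffer, L-arginine substrate (0.05 M, pH 9.7). Inhibitors from 70 mM DMSO stocks, final 0.1–1000 μM in the well. 60 min at 37 °C, then urea read with α-isonitrosopropiophenone at 550 nm. IC50 taken from semilog plots of inhibition relative to solvent control; three experiments in triplicate, mean ± SEM.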

Compound | inhibition (Bos taurus) | IC50 [1]
OC[C@H]1O[C@@H](Oc2cc(/C=C/c3ccc(O)cc3)cc(O[C@@H]3O[C@H](CO)[C@@H](O)[C@H](O)[C@H]3O)c2)[C@H](O)[C@@H](O)[C@@H]1O | 80 to 90% | 
Oc1cc(O)cc([C@@H]2c3c(/C=C/c4ccc(O)c(O)c4)cc(O)cc3O[C@H]2c2ccc(O)c(O)c2)c1 | 80 to 90% | 22.6 µM
Oc1ccc([C@H]2Oc3cc(O)cc([C@@H]4[C@H](c5cc(O)cc(O)c5)[C@@H](c5ccc(O)cc5)O[C@@H]4c4ccc(O)cc4)c3[C@@H]2c2cc(O)cc3c2[C@@H](c2cc(O)cc(O)c2)[C@H](c2ccc(O)c(O)c2)O3)cc1 | 80 to 90% | 25.3 µM
Oc1ccc([C@H]2c3c(O)cc(O)cc3[C@H]3c4c(cc(O)cc4[C@@H]2O)O[C@H]3c2ccc(O)cc2)cc1 | 80 to 90% | 182 µM
Oc1cc(O)cc(/C=C/c2ccc(O)c(O)c2)c1 [PICEATANNOL] | 80 to 90% | 12.6 µM
Oc1cc(O)cc([C@@H]2[C@@H](c3ccc(O)c(O)c3)c3cc(O)c(O)cc3[C@@H]3c4c(O)cc(O)cc4[C@@H]4c5c(cc(O)cc5[C@H]32)O[C@H]4c2ccc(O)c(O)c2)c1 | 80 to 90% | 12.2 µM
N=C(NO)NCC[C@H](N)C(=O)O [NOR-NOHA] |  | 1.7 µM
Oc1ccc([C@H]2Oc3cc(O)cc([C@@H]4[C@H](c5cc(O)cc(O)c5)[C@@H](c5ccc(O)cc5)O[C@@H]4c4ccc(O)cc4)c3[C@@H]2c2cc(O)cc3c2[C@@H](c2cc(O)cc(O)c2)[C@H](c2ccc(O)cc2)O3)cc1 | 80 to 90% | 
Oc1ccc(/C=C/c2cc(O)cc3c2[C@H](c2cc(O)cc(O)c2)[C@@H](c2ccc(O)cc2)O3)cc1 | 80 to 90% | 27.8 µM
